Results from different studies.
Lines come from different studies, so protocols differ.
Target: Death-associated protein kinase 3 (DAPK3, Homo sapiens, UniProt O43293)

With O=C(c1ccc(Nc2ncc(Cl)c(-c3ccc(Cl)s3)n2)cc1)N1CCC(N2CCCC2)CC1 the remaining binding was 14% (binding, competition with immobilised ligand; 1 µM).
The remaining binding of COc1ccnn2ncc(-c3ccnc(N(C)C)n3)c12 is reported as 72% (binding; 1 µM).
O=C(NCCCN1CCOCC1)c1ccc(Nc2ncc(Cl)c(-c3ccc(Cl)s3)n2)cc1 has a remaining binding of 17% (binding, competition with immobilised ligand; 1 µM).
For CCN1CCN(Cc2ccc(C(=O)Nc3ccc(C)c(Oc4ccc5c(c4)CC(=O)N5)c3)cc2C(F)(F)F)CC1, the remaining binding was 100% (binding, competition with immobilised ligand; 1 µM).
Cc1c(NC(=O)c2cc(C(N)=O)nc3cc(F)ccc23)c(C(F)(F)F)nn1Cc1ccc(C#N)cc1 gave a remaining binding of 89% (cell-free assay, competition with immobilised ligand; 1 µM).
C[C@@H](c1ccc(-n2cnc3c(N)ncnc32)cc1)N1CCc2nn(C)c(Cc3ccccc3)c2C1=O gave a remaining binding of 87% (binding, competition with immobilised ligand; 0.1 µM).
With CN(c1nccc(-c2cnn3ncccc23)n1)C1CC1 the remaining binding was 70% (binding; 1 µM).
C=CC(=O)N1CCC(C(=O)NCC(=O)N2CCN(c3nc(-c4cnc(N)nc4C(F)F)nc(N4CCOCC4)n3)CC2)CC1 has a remaining binding of 89% (binding, competition with immobilised ligand; 1 µM).
Cn1cc(Cl)c2c(Oc3c(F)cc(Nc4cc(Cl)nc(N)n4)cc3F)ccnc21 gave a remaining binding of 100% (cell-free assay, competition with immobilised ligand; 0.1 µM).
Nc1ncc2c(n1)-c1c([nH]c3ccc(C#CC4CC4)cc13)CCCC2 has a remaining binding of 100% (binding, competition with immobilised ligand; 1 µM).
With CC(C)(O)c1cncc(-c2nc3ccc(F)cc3n2C2CC2)c1 the remaining binding was 100% (cell-free assay, competition with immobilised ligand; 1 µM).
With N[C@H]1CCN(c2nccc(-c3cnn4ncccc34)n2)C1 the remaining binding was 100% (binding; 1 µM).
For O=C(Nc1c[nH]nc1C(=O)NC1CCNCC1)c1cc(F)cc(F)c1, the remaining binding was 100% (binding, competition with immobilised ligand; 1 µM).
The remaining binding of COc1cnc(Nc2cccc(S(N)(=O)=O)c2)nc1N1CCN(c2ccccc2)CC1 is reported as 76% (binding, competition with immobilised ligand; 1 µM).
The remaining binding of c1cnn2ncc(-c3ccnc(N4CCC45COC5)n3)c2c1 is reported as 73% (binding; 1 µM).
COc1ccc2cc(OCC3(C(=O)O)CN(C(=O)c4ccc(F)cc4)C3)ccc2c1 gave a remaining binding of 100% (cell-free assay, competition with immobilised ligand; 1 µM).
The remaining binding of COc1cnc(Nc2cccc(S(N)(=O)=O)c2)nc1N1CCN(c2ccccc2)C(=O)C1 is reported as 92% (binding, competition with immobilised ligand; 1 µM).
For CS(=O)(=O)N1CCCC(NC(=O)[C@H](CCC2CCCCC2)NC(=O)c2ccc(CNC(=O)c3cnc4ccccn34)cc2)C1 (stereo partly shown), the remaining binding was 90% (cell-free assay, competition with immobilised ligand; 0.1 µM).
For C[C@H]1CCN(c2nccc(-c3cnn4ncccc34)n2)C1, the remaining binding was 79% (binding; 1 µM).
CNC(=O)Nc1ccc2c(c1)CC[C@@]21OC(=O)N(CC(=O)N(Cc2ccc(F)cc2)[C@@H](C)C(F)(F)F)C1=O has a remaining binding of 86% (cell-free assay, competition with immobilised ligand; 1 µM).
O=C(c1ccc(Nc2ncc(Cl)c(-c3cc4ccccc4s3)n2)cc1)N1CCC(N2CCCC2)CC1 gave a remaining binding of 11% (binding, competition with immobilised ligand; 1 µM).
For CN(C)c1ncc(F)c(-c2cnn3ncccc23)n1, the remaining binding was 63% (binding; 1 µM).
